Test [1] concerns Radical scavenging activity. Kind of test: Antioxidant activity assessed as DPPH free radical scavenging activity after 30 mins. Type of test: functional. The method in brief: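 DPPH dissolved in MeOH; 160 µL of reaction mixture containing test sample combined with 40 µL DPPH solution, kept in the dark 30 min. Absorbance read at 520 nm and percent inhibition calculated. IC50 (µM giving 50% inhibition of DPPH radical) derived from the log-dose inhibition curve. L-ascorbic acid served as positive control.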

The nature of test [2]: Cytotoxicity against mouse NS1 cells. Type of test: functional.
In test [3] the test system is A549. Kind of test: Cytotoxicity against human A549 cells after 24 hrs by SRB assay. The class given is functional, cell-based. The note with it: A549, 24 h. A digest of the protocol:
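SRB method: cells plated at 2 × 10^5 cells/mL, then test solutions in MeOH added and cultured a further 24 h. Cells fixed with 12% trichloroacetic acid, stained with 0.4% SRB, absorbance read at 515 nm. IC50 (concentration inhibiting proliferation 50%) calculated from the linear portion of log dose-response curves; paclitaxel positive control.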

The test system of test [4] is P388. Kind of test: Cytotoxicity against mouse P388 cells after 72 hrs by MTT assay. The class given is functional, cell-based. The note with it: P388, 72 h. A digest of the protocol:
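P388 and HL-60 cells seeded at 5 × 10^4 cells/mL and pre-incubated 24 h. Test solutions in MeOH added, then 72 h exposure. MTT (5 mg/mL solution) added for 4 h, formazan dissolved in DMSO, absorbance read at 540 nm. IC50 taken from the linear part of log dose-response curves. Paclitaxel as positive control.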
(In general: Tetrazolium assays rely on reduction of a dye to a coloured formazan, in cell work by metabolically active cells.)

For test [5], the system named is Bel-7402. Kind of test: Cytotoxicity against human Bel7402 cells after 24 hrs by SRB assay. Type of test: functional, cell-based. The following applies: Bel-7402, 24 h.
Test [6] has as its system HL-60. Kind of test: Cytotoxicity against human HL60 cells after 72 hrs by MTT assay. Type of test: functional, cell-based. The following applies: HL-60, 72 h.

Each structure is given as a SMILES string.

Consider `Cc1cc(O)c(C)c(O)c1C`, for which the IC50 in test [1] worked out at 3.8 µM.

In the case of `O=C1O[C@H]([C@@H](O)CO)C(O)=C1O` [ASCORBIC ACID], in test [1], the IC50 turned out to be 22.7 µM.

Regarding `CC1=C([C@H](C)[C@@H](C)OC=O)C(=O)C2=C(C1=O)[C@@H]1O[C@H](C)[C@@H](C)c3c(C)c(O)cc(c31)O2` [CITRININ H1], the IC50 in test [1] stood at 58.7 µM.

Consider `CC1=C2C(=CO[C@H](C)[C@H]2C)C(O)=C(C(=O)O)C1=O` [CITRININ], for which the half-maximal inhibitory concentration (IC50) in test [1] is 160 µM.

Consider `Cc1c2c(c3oc4cc(=O)c(C)c5c-4c(c3c1O)O[C@H](C)[C@H]5C)O[C@H](C)[C@H]2C` [DICITRININ A], for which, in test [1], the concentration for half-maximal inhibition (IC50) is 10.6 µM. In addition, the LD99 in test [2] is 6.3 µg/mL.

In the case of `Cc1c(O)c(C(=O)O)c(O)c2c1[C@H](C)[C@@H](C)OC2` [DIHYDROCITRININ], the IC50 in test [1] was 123 µM.

With `Cc1c(O)c(C(=O)O)c(O)c2c1[C@H](C)[C@@H](C)OC2=O` [DIHYDROCITRINONE], the IC50 in test [1] was above 1000 µM.

On to `Cc1cc(O)cc(O)c1` [ORCINOL], for which, in test [1], the IC50 was 0.8 µM.

Regarding `CC(=O)O[C@H]1C(=O)[C@@]2(C)[C@H]([C@H](OC(=O)c3ccccc3)[C@]3(O)C[C@H](OC(=O)[C@H](O)[C@@H](NC(=O)c4ccccc4)c4ccccc4)C(C)=C1C3(C)C)[C@]1(OC(C)=O)CO[C@@H]1C[C@@H]2O` [PACLITAXEL], the IC50 in test [3] is 0.93 µM.

As to `Cc1c(O)c2c(c3c1[C@H](C)[C@@H](C)O3)Oc1cc(O)c(C)c3c1[C@H]2O[C@H](C)[C@H]3C` [PENICITRINOL A], the IC50 in test [1] came out at 26.8 µM.

With `CO[C@@]12O[C@H](C)[C@@H](C)C1=C(C)C(=O)C1=C2Oc2cc(O)c(C)c3c2[C@H]1O[C@H](C)[C@H]3C` [PENICITRINOL B], the IC50 in test [4] was above 50 µM; in test [5], above 50 µM; in test [1] it was 291 µM; in test [6] it was above 50 µM; in test [3] it was above 50 µM.

With `Cc1c([C@H](C)[C@H](C)O)c(O)c2oc3cc(=O)c(C)c4c-3c(c2c1O)O[C@H](C)[C@H]4C` [PENNICITRINONE C], the IC50 in test [4] is above 50 µM; in test [5], above 50 µM; in test [1] it was 55.3 µM; in test [6], above 50 µM; in test [3], above 50 µM.

For `Cc1c([C@H](C)[C@@H](C)O)cc(O)c(C(=O)O)c1O` [PHENOL A ACID], in test [1], the IC50 stood at 796 µM.

As to `Cc1c(O)cc(O)cc1[C@H](C)[C@@H](C)O` [PHENOL A], in test [1], the IC50 turned out to be 22.5 µM.

As for `Cc1c(O)c(C)c2c(c1O)C(=O)OC(C)(O)C2` (centres undefined) [SCLEROTININ B], the IC50 in test [1] was above 1000 µM.

Usually IC50 stands for the concentration at which inhibition is half-maximal.

The values above are taken from ChEMBL document CHEMBL1149835, “Citrinin dimers from the halotolerant fungus Penicillium citrinum B-57” (J Nat Prod, 2008).
